Most compounds without a hit are left out; they make up all but 3.2% or so of the library.
ABHD4 inh = ABHD4 inhibitors, primary screen, biochemical, fluorescence polarization, mouse. (Lyso)-N-acylphosphatidylethanolamine lipase (Mus musculus), Q8VD66. purified mABHD4, FP-Rh probe fluorescence polarization. inhibition, % at 8.92 µM. 0.54% of 370,000 active. AID 720543, 2013;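 active = inhibition exceeding the mean over every tested compound plus 3 SD, cut at about 30% in these data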;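 note: 0% = plate median of compound wells and 100% = S159A mutant with DMSO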
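Test system: mABHD4 protein; Read-out basis: % inhibition; Incubation: 45 min + 60 min at 25 °C; Repeats: single replicate; Technique: fluorescence polarization with parallel and perpendicular emission, 525/598 nm; Compound: 8.92 µM, single dose; Benchmarks: full inhibition S159A mutant plus DMSO, zero as sample-well median.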
PRMT1 inh = PRMT1 methyltransferase inhibitors, primary screen, biochemical, fluorescence polarization; Protein arginine N-methyltransferase 1 (Homo sapiens), Q99873; recombinant PRMT1, activity-based probe fluorescence polarization; inhibition, % at 2.79 µM; 1.3% of 370,000 active; AID 652257, 2013;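 active = inhibition above about 21% made by adding two undisclosed values, limit read from the data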
Target sequence (Q99873 whole entry, looked up): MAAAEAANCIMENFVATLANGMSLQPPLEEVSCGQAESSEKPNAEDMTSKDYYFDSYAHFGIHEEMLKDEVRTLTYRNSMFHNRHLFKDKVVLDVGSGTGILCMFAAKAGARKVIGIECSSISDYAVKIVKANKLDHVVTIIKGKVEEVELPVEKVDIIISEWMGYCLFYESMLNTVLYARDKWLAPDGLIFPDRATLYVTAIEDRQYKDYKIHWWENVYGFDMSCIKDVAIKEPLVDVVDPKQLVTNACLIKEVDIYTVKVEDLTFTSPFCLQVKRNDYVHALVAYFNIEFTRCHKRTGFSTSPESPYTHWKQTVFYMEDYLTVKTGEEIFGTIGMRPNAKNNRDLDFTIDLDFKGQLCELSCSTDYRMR
DAGLB inh = DAGLB lipase inhibitors, primary screen, biochemical, fluorescence, HTS; HEK293T DAGLB membrane lysate, EnzChek fluorogenic substrate; 0.059% of 340,000 active; Diacylglycerol lipase-beta (Homo sapiens), Q8NCG7; inhibition, % at 5.17 µM; AID 504411, 2011; in the data active = inhibition above about 34%;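 note: 0% = enzyme with vehicle and 100% = wells lacking enzyme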
rCAG binder = binders of r(CAG) RNA repeats, primary screen, biochemical, fluorescence | r(CAG) RNA repeat, TO-PRO-1 dye displacement fluorescence | inhibition, % at 3 µM | 1.3% of 370,000 active;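 active = inhibition above the plate cutoff, the mean of all test compounds on that plate plus 3 SD, cut at about 35% in these data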;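 note: 0% = DMSO alone and 100% = 100 µM mitoxantrone as full dye displacement; higher means more dye released from RNA so lower well fluorescence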
HTRA1 inh = HTRA1 serine protease inhibitors, primary screen, biochemical, fluorescence polarization, HTS. recombinant HTRA1, FP-rhodamine activity-based probe. 0.5% of 340,000 active. inhibition, % at 5.96 µM; in the data active = inhibition above about 36%;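 note: 0% = enzyme with DMSO and 100% = wells lacking enzyme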
LEDGF integ inh = blockers of LEDGF/p75-dependent integrase strand transfer – biochemical, TR-FRET, high throughput, primary screen; HIV-1 integrase (with human LEDGF/p75); TR-FRET IN-LEDGF/p75 DNA integration, Eu/Cy5; inhibition, % at 3.7 µM; 0.64% of 370,000 active; AID 743269, 2014;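 active = inhibition above the screen-wide mean plus 3 SD, cut at about 13% in these data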;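 note: signal is the Cy5 over europium emission ratio at 671 and 618 nm; 0% = plate median of compound wells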
rCAG binder conf = small molecules binding CAG repeat RNA – biochemical, fluorescence, confirmation; AID 652065, 2013; r(CAG) RNA repeat, TO-PRO-1 dye displacement fluorescence; shares compounds with rCAG binder; inhibition, % at 3 µM; 70% of 4,300 active;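 active = inhibition above a per-plate cutoff, the mean inhibition of sample wells plus 3 SD, cut at about 35% in these data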;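 note: loss of TO-PRO-1 fluorescence as compound displaces dye from 1x1 AA loop RNA; 0% = DMSO only wells and 100% = 100 µM mitoxantrone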
dCAG dye counter = displacement of TO-PRO-1 from CAG DNA duplex, counter-screen for rCAG RNA repeat binder project, biochemical, fluorescence, TO-PRO-1 dye, d(CAG) DNA oligo | shares compounds with rCAG binder | d(CAG) DNA oligo TO-PRO-1 dye displacement | inhibition, % at 3 µM | 94% of 4,300 active;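 active = inhibition above its plate's cutoff, the mean test-well inhibition plus 3 SD, cut at about 4.8% in these data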;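 note: 0% = DNA dye mix with DMSO and 100% = 100 µM mitoxantrone; hits displace the dye from DNA and so lower well fluorescence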
* hit, by the source's call; nt = no result shown.

SMILES	ABHD4 inh	PRMT1 inh	DAGLB inh	rCAG binder	HTRA1 inh	LEDGF integ inh	rCAG binder conf	dCAG dye counter
COc1cccc(N2C(=O)CC(Sc3nc(C)cc(C)n3)C2=O)c1 (stereo unspecified)	1	5	-1	4	-4	-2	nt	nt
CCOC(=O)[C@]12CCCCC/C=C\1N(Cc1ccc(OC)cc1)C(=O)[C@H]2CC(=O)N1CCN(C(=O)c2ccco2)CC1	8	1	nt	7	nt	-5	nt	nt
COc1ccccc1-c1ocnc1C(=O)N1CCN(C(=O)C(c2ccccc2)c2ccccc2)CC1	-8	2	1	-5	-9	-2	nt	nt
CC1CN(C(=O)c2cccc(S(=O)(=O)Nc3cc(Cl)ccc3Cl)c2)CC(C)O1 (stereo unspecified)	0	1	6	41*	1	0	33	5.5*
O=c1[nH]n2c(=O)c3c([nH]c2c1N=Nc1cccc(Cl)c1)CCCC3	19	5	31	75*	17	4	85*	48*
C[C@@H]1CCCN1c1ccc2c(c1)O[C@@H]1CCN(C1)S2(=O)=O	-3	3	nt	4	nt	-1	nt	nt
Cc1cc(C(=O)Nc2ccccc2C(=O)O)ccc1NC(=O)COc1ccccc1Cl	-17	3	3	12	-4	0	nt	nt
O=C(NCc1ccc(F)cc1)C1CCCN1C(=O)Nc1cccc(F)c1 (stereo unspecified)	1	-1	-3	0	0	4	nt	nt
CCOc1cc(/C=C2\SC(=Nc3ccc(CC)cc3)NC2=O)ccc1OCC(=O)O	-25	3	5	71*	-23	-1	47*	14*
O=C(NCc1ccco1)c1nn2c(C(F)(F)F)cc(-c3cccs3)nc2c1Cl	3	2	2	-1	-2	1	nt	nt
O=C(NN1C(=O)/C(=C/C=C/c2ccccc2)SC1=S)c1ccncc1	-13	6	6	29	0	1	nt	nt
Cc1ccccc1S(=O)(=O)NC(=O)C1(C)CCN1C(=O)CCc1ccc(Cl)cc1Cl (stereo unspecified)	-2	-1	nt	44*	nt	0	33	6.1*
O=C1CC(N2CCN(c3ccc(Cl)cc3)CC2)C(=O)N1c1ccc(F)cc1 (stereo unspecified)	-1	3	-1	2	-3	-7	nt	nt
O=C1Nc2ccc3sc4ccccc4c3c2C1=O	21	6	nt	36*	nt	-1	17	14*
COc1ccccc1-n1c(SCC(=O)Nc2ccc(Br)cc2)nc(O)cc1=O	-73	9	4	42*	-63	5	17	7.5*
COc1cc(/C=C/C(=O)O)cc(S(=O)(=O)Nc2ccc3nc(SC)sc3c2)c1OC	18	7	2	50*	-6	-2	32	9.6*
CC1CCCC(C)N1S(=O)(=O)c1ccc(Cl)cc1 (stereo unspecified)	-4	2	-6	-3	-1	-6	nt	nt
CCC(CC)(CC(=O)Nc1cccc(/C=C/c2nc(C3CCC3)cs2)c1)C(=O)O	-10	-2	nt	46*	nt	2	55*	18*
Cc1ccc(C(=O)Nc2ccccc2C(=O)O)cc1S(=O)(=O)NC1CCCCC1	-22	1	8	70*	-38	2	61*	22*
COc1ccc(C2=NN(C(=O)COC(=O)c3ccc(NC(=O)CC#N)cc3)C(c3ccco3)C2)cc1 (stereo unspecified)	-79	-3	-6	35*	-75	5	23	18*
COc1ccc(N=C2SC(C(=O)Nc3ccc(C(=O)O)cc3)CC(=O)N2Cc2cccs2)cc1 (stereo unspecified)	-50	0	3	61*	-18	0	60*	20*
Cc1ccc(Nc2nnc(SCC(=O)NC(Cc3c[nH]c4ccccc34)C(=O)O)s2)cc1 (stereo unspecified)	13	2	7	38*	-5	-3	28	8.6*
COc1cc(NC(=O)CCNS(=O)(=O)c2cc(Br)cnc2N)cc(OC)c1	-7	0	2	2	4	1	nt	nt
COc1ccc(-c2cc3nc(-c4ccccc4)cc(N4CCN(C(C)=O)CC4)n3n2)cc1	-20	-3	5	5	-34	2	nt	nt
O=C1Nc2ccc(Br)cc2/C1=C/C(=O)c1ccc2c(c1)OCO2	7	4	6	44*	-27	0	26	14*
SMILES	ABHD4 inh	PRMT1 inh	DAGLB inh	rCAG binder	HTRA1 inh	LEDGF integ inh	rCAG binder conf	dCAG dye counter
O=C(Nc1nnc(Cc2ccccc2)s1)c1cccnc1	-7	-5	-1	1	6	2	nt	nt
CC1(c2ccco2)NC(=O)NC1=O (stereo unspecified)	-4	-2	-2	3	3	1	nt	nt
Cc1ccc(NC(=O)C(C)OC(=O)c2ccc(NS(=O)(=O)c3ccc(F)c(F)c3)cc2)cc1 (stereo unspecified)	-13	-2	0	58*	-28	8	67*	20*
O=C(NNC(=S)NC1CCCCC1)c1cccc(S(=O)(=O)Nc2ccccc2Cl)c1	10	1	8	56*	0	0	51*	19*
COc1cc(/C=C/C(=O)O)cc(S(=O)(=O)Nc2ccc3cn[nH]c3c2)c1OC	7	2	-4	3	5	-2	nt	nt
CC(C)(C)c1ccc(S(=O)(=O)NC(=O)C2(C)CCN2C(=O)Cc2cc(F)ccc2F)cc1 (stereo unspecified)	7	3	nt	38*	nt	2	30	5.6*
COc1ccccc1CNC(=O)COC(=O)c1cc(-c2ccco2)nc2ccccc12	9	14	11	41*	3	10	31	17*
Cc1cc(C)cc(CC(=O)N2CCC2(C)C(=O)NS(=O)(=O)c2ccc(C(C)(C)C)cc2)c1 (stereo unspecified)	14	4	nt	58*	nt	5	50*	15*
CCC(c1nnnn1Cc1ccco1)N(Cc1ccccc1OC)Cc1cc2cc(C)ccc2[nH]c1=O (stereo unspecified)	0	15	2	5	-41	-3	nt	nt
